In brackets after ≈: the same amount, converted by molar mass. Activity calls are given as the source filed them. The calls are words filed in the database; no cut-off is given here.

MIC data for 9 molecules are collected here from ChEMBL document CHEMBL1773012, “Synthesis, spectral, crystal structure and in vitro antimicrobial evaluation of imidazole/benzotriazole substituted piperidin-4-one derivatives” (2011).

For experiment [1], the system named is Rhizopus. The experiment is described as follows: Antimicrobial activity against Rhizopus sp. ATCC 2842 after 72 to 96 hrs by two fold serial dilution method. The format is functional. The method, boiled down:
(§1)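 Two-fold serial dilution in Sabouraud dextrose broth. Spores from 24 h to 7-day-old Sabouraud agar slant cultures were suspended in SDB. Compounds and reference drugs were tested at 200, 100, 50, 25, 12.5 and 6.25. Tubes were incubated in a BOD incubator, and MIC was recorded visually after 72–96 h.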

Experiment [2] relates to Aspergillus niger. The experiment is described as follows: Antimicrobial activity against Aspergillus niger ATCC 635 after 72 to 96 hrs by two fold serial dilution method. Type of experiment: functional. The method, boiled down:
as §1

Experiment [3] has as its system Staphylococcus aureus. The experiment is described as follows: Antimicrobial activity against Staphylococcus aureus ATCC 25930 after 24 hrs by two fold serial dilution method. The format is functional. Summed up: (§2)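 Nutrient broth two-fold serial dilution. Inoculum was seeded NB prepared from 24 h nutrient-agar cultures grown at 37 ± 1 °C and adjusted with sterile saline to 1×10⁴–10⁵ CFU. Compounds and reference drugs were tested at 200, 100, 50, 25, 12.5 and 6.25. Tubes were incubated in a BOD incubator, and MIC was read visually after 24 h.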

For experiment [4], the system named is Cryptococcus neoformans. Nature of the experiment: Antimicrobial activity against Cryptococcus neoformans ATCC 3235 after 72 to 96 hrs by two fold serial dilution method. Type of experiment: functional. The method, boiled down:
as §1

Experiment [5] has as its system Klebsiella pneumoniae. Nature of the experiment: Antimicrobial activity against Klebsiella pneumoniae ATCC 16425 after 24 hrs by two fold serial dilution method. The format is functional. Summed up: as §2
For experiment [6], the system named is Aspergillus flavus. Nature of the experiment: Antimicrobial activity against Aspergillus flavus ATCC 525 after 72 to 96 hrs by two fold serial dilution method. The format is functional. Summed up: as §1
The test system of experiment [7] is Candida albicans. Nature of the experiment: Antimicrobial activity against Candida albicans ATCC 3430 by two fold serial dilution method. Type of experiment: functional. The method, boiled down:
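Sabouraud dextrose broth two-fold serial dilution. Cells or spores from 24 h to 7-day-old Sabouraud agar slant cultures were suspended in SDB. Test and reference agents were tested at 200, 100, 50, 25, 12.5 and 6.25. Tubes were incubated in a BOD incubator, with MIC read by visual observation.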

Experiment [8] deals with Bacillus subtilis. The experiment is described as follows: Antimicrobial activity against Bacillus subtilis ATCC 530 after 24 hrs by two fold serial dilution method. The format is functional. The method, boiled down:
as §2

Experiment [9] has as its system Escherichia coli. The experiment is described as follows: Antimicrobial activity against Escherichia coli ATCC 26032 after 24 hrs by two fold serial dilution method. The conditions noted are these: ATCC 26032, 24 h. The format is functional. Summed up: as §2
In experiment [10] the test system is Salmonella typhi. The experiment is described as follows: Antimicrobial activity against Salmonella typhi ATCC 25021 after 24 hrs by two fold serial dilution method. Type of experiment: functional, Salmonella enterica subsp. enterica serovar Typhi. The settings on record: Salmonella enterica, ATCC 25021, 24 h. The method, boiled down:
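Two-fold serial dilution in nutrient broth. Seeded broth was made from 24 h bacterial cultures on nutrient agar grown at 37 ± 1 °C, and the suspension was adjusted with sterile saline to 1×10⁴–10⁵ CFU. Compounds and reference drugs were tested at 200, 100, 50, 25, 12.5 and 6.25. Tubes were incubated in a BOD incubator, and the MIC was read visually after 24 h.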

By MIC is commonly meant the lowest concentration found to suppress growth. Consider `CC1C(=O)C(C)C(c2cccc(F)c2)N(C(=O)Cn2nnc3ccccc32)C1c1cccc(F)c1` (centres undefined), for which the MIC in [1] came out at 100 µg/mL (≈ 211 µM); in experiment [2], 200 µg/mL (≈ 421 µM); in experiment [3] (ATCC 25930, 24 h), 50 µg/mL (≈ 105 µM); in [4], 100 µg/mL (≈ 211 µM); in [5] (ATCC 16425, 24 h), 25 µg/mL (≈ 52.7 µM); in experiment [6] it was 200 µg/mL (≈ 421 µM). The minimum inhibitory concentration (MIC) in [8] (ATCC 530, 24 h) was 25 µg/mL (≈ 52.7 µM); in experiment [9], 50 µg/mL (≈ 105 µM). The MIC entry in experiment [7] was “inactive”.

Take `CCC1C(=O)CC(c2ccccc2)N(C(=O)Cn2ccnc2)C1c1ccccc1` (centres undefined): the MIC in experiment [1] was 100 µg/mL (≈ 258 µM); in [3] (ATCC 25930, 24 h), 200 µg/mL (≈ 516 µM); in experiment [4], 50 µg/mL (≈ 129 µM); in [5] (ATCC 16425, 24 h), 100 µg/mL (≈ 258 µM); in experiment [6] it was 200 µg/mL (≈ 516 µM); in [7], 200 µg/mL (≈ 516 µM). The minimal inhibitory concentration (MIC) in experiment [10] was 200 µg/mL (≈ 516 µM); in [9], 50 µg/mL (≈ 129 µM). The MIC entry in experiment [2] and in experiment [8] was “inactive” throughout.

In the case of `COc1ccc(C2C(C)C(=O)C(C)C(c3ccc(OC)cc3)N2C(=O)Cn2ccnc2)cc1` (centres undefined), the MIC in experiment [1] was 100 µg/mL (≈ 223 µM); in [3] (ATCC 25930, 24 h) it was 100 µg/mL (≈ 223 µM); in [4] it was 50 µg/mL (≈ 112 µM); in experiment [5] (ATCC 16425, 24 h), 200 µg/mL (≈ 447 µM); in experiment [6], 100 µg/mL (≈ 223 µM); in experiment [7] it was 6.25 µg/mL (≈ 14 µM). In addition, the MIC in experiment [8] (ATCC 530, 24 h) worked out at 50 µg/mL (≈ 112 µM); in [10], 100 µg/mL (≈ 223 µM); in [9], 25 µg/mL (≈ 55.9 µM). In addition, in experiment [2], the MIC entry is “inactive”.

Turning to `CC1C(=O)CC(c2ccccc2)N(C(=O)Cn2ccnc2)C1c1ccccc1` (centres undefined), the MIC in experiment [1] is 100 µg/mL (≈ 268 µM); in [2] it was 200 µg/mL (≈ 536 µM); in [3] (ATCC 25930, 24 h) it was 100 µg/mL (≈ 268 µM); in experiment [4], 100 µg/mL (≈ 268 µM); in experiment [5] (ATCC 16425, 24 h), 50 µg/mL (≈ 134 µM); in experiment [6] it was 100 µg/mL (≈ 268 µM). The MIC in [7] came out at 100 µg/mL (≈ 268 µM); in experiment [8] (ATCC 530, 24 h) it was 25 µg/mL (≈ 66.9 µM); in experiment [10], 200 µg/mL (≈ 536 µM); in [9], 100 µg/mL (≈ 268 µM).

Consider `CC1C(=O)C(C)C(c2ccccc2)N(C(=O)Cn2ccnc2)C1c1ccccc1` (centres undefined), for which the MIC is 200 µg/mL (≈ 516 µM) in experiment [1]; 100 µg/mL (≈ 258 µM) in experiment [2]; 100 µg/mL (≈ 258 µM) in [4]; 100 µg/mL (≈ 258 µM) in experiment [5] (ATCC 16425, 24 h); 100 µg/mL (≈ 258 µM) in [6]; 100 µg/mL (≈ 258 µM) in experiment [8] (ATCC 530, 24 h). Besides, the minimal inhibitory concentration (MIC) in experiment [10] was determined as 100 µg/mL (≈ 258 µM); in [9] it was 6.25 µg/mL (≈ 16.1 µM). The MIC entry in [3] and in experiment [7] was “inactive” in each case.

Consider `CN[C@@H]1[C@H](O[C@H]2[C@H](O[C@H]3[C@H](O)[C@@H](O)[C@H](N=C(N)N)[C@@H](O)[C@@H]3N=C(N)N)O[C@@H](C)[C@]2(O)C=O)O[C@@H](CO)[C@H](O)[C@H]1O` [STREPTOMYCIN], for which the MIC in experiment [3] (ATCC 25930, 24 h) was determined as 50 µg/mL (≈ 86 µM); in experiment [5] (ATCC 16425, 24 h), 25 µg/mL (≈ 43 µM); in experiment [8] (ATCC 530, 24 h), 12.5 µg/mL (≈ 21.5 µM); in [10], 50 µg/mL (≈ 86 µM); in experiment [9], 12.5 µg/mL (≈ 21.5 µM).

As for `CC(C)C1C(=O)CC(c2ccccc2)N(C(=O)Cn2ccnc2)C1c1ccccc1` (centres undefined), the minimal inhibitory concentration (MIC) in experiment [1] stood at 50 µg/mL (≈ 125 µM); in experiment [2], 12.5 µg/mL (≈ 31.1 µM); in experiment [3] (ATCC 25930, 24 h), 100 µg/mL (≈ 249 µM); in experiment [4], 25 µg/mL (≈ 62.3 µM); in experiment [6] it was 100 µg/mL (≈ 249 µM); in experiment [7] it was 100 µg/mL (≈ 249 µM). Also, the minimum inhibitory concentration (MIC) in experiment [8] (ATCC 530, 24 h) came out at 12.5 µg/mL (≈ 31.1 µM); in experiment [10], 25 µg/mL (≈ 62.3 µM); in [9], 100 µg/mL (≈ 249 µM). Moreover, the MIC entry in experiment [5] is “inactive”.

On to `C[C@@H]1[C@H](O)[C@@H](C)/C=C/C=C/C=C/C=C/C=C/C=C/C=C/[C@H](O[C@@H]2O[C@H](C)[C@@H](O)[C@H](N)[C@@H]2O)C[C@@H]2O[C@](O)(C[C@@H](O)C[C@@H](O)[C@H](O)CC[C@@H](O)C[C@@H](O)CC(=O)O[C@H]1C)C[C@H](O)[C@H]2C(=O)O` [AMPHOTERICIN B], for which the minimal inhibitory concentration (MIC) was 25 µg/mL (≈ 27.1 µM) in experiment [1]; 50 µg/mL (≈ 54.1 µM) in experiment [2]; 25 µg/mL (≈ 27.1 µM) in experiment [4]; 50 µg/mL (≈ 54.1 µM) in experiment [6]; 25 µg/mL (≈ 27.1 µM) in experiment [7].

Regarding `CC1C(=O)C(C)C(c2cccc(F)c2)N(C(=O)Cn2ccnc2)C1c1cccc(F)c1` (centres undefined), the MIC came to 25 µg/mL (≈ 59 µM) in experiment [1]; 100 µg/mL (≈ 236 µM) in [2]; 50 µg/mL (≈ 118 µM) in [3] (ATCC 25930, 24 h); 6.25 µg/mL (≈ 14.8 µM) in experiment [4]; 200 µg/mL (≈ 472 µM) in experiment [5] (ATCC 16425, 24 h); 50 µg/mL (≈ 118 µM) in experiment [7]. The MIC was 50 µg/mL (≈ 118 µM) in experiment [10] and 200 µg/mL (≈ 472 µM) in [9]. Moreover, the MIC entry in [6] and in [8] was “inactive” in each case.
